# Laboratory results published in ChEMBL document CHEMBL2346551, “A new series of N2-substituted-5-(p-toluenesulfonylamino)phthalimide analogues as α-glucosidase inhibitors” (Bioorg Med Chem Lett, 2013).
# How the values were obtained:
# [1] = Inhibition of rat alpha-amylase using amylose as substrate by colorimetric analysis
# [2] = Inhibition of Saccharomyces cerevisiae alpha-glucosidase using 4-nitrophenyl alpha D-glucopyranoside as substrate assessed as release of 4-nitrophenol incubated for 5 mins prior to substrate addition measured after 10 mins
# In short: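 Yeast α-glucosidase assayed at 37 °C with 4-nitrophenyl α-D-glucopyranoside as substrate in 10 mM sodium phosphate buffer, pH 7.28. […] Absorbance rise at 400 nm compared with a DMSO control; IC50 read graphically from percent activity versus log concentration.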
# [3] = target: Lactase/phlorizin hydrolase (Rattus norvegicus, UniProt Q02401); assay: Inhibition of rat intestinal lactase using lactose as substrate by colorimetric analysis
# [4] = target: Maltase-glucoamylase, intestinal (Rattus norvegicus); assay: Inhibition of rat intestinal maltase using maltose as substrate by colorimetric analysis
# Lactase/phlorizin hydrolase, sequence (Q02401 868-1928 limits assumed): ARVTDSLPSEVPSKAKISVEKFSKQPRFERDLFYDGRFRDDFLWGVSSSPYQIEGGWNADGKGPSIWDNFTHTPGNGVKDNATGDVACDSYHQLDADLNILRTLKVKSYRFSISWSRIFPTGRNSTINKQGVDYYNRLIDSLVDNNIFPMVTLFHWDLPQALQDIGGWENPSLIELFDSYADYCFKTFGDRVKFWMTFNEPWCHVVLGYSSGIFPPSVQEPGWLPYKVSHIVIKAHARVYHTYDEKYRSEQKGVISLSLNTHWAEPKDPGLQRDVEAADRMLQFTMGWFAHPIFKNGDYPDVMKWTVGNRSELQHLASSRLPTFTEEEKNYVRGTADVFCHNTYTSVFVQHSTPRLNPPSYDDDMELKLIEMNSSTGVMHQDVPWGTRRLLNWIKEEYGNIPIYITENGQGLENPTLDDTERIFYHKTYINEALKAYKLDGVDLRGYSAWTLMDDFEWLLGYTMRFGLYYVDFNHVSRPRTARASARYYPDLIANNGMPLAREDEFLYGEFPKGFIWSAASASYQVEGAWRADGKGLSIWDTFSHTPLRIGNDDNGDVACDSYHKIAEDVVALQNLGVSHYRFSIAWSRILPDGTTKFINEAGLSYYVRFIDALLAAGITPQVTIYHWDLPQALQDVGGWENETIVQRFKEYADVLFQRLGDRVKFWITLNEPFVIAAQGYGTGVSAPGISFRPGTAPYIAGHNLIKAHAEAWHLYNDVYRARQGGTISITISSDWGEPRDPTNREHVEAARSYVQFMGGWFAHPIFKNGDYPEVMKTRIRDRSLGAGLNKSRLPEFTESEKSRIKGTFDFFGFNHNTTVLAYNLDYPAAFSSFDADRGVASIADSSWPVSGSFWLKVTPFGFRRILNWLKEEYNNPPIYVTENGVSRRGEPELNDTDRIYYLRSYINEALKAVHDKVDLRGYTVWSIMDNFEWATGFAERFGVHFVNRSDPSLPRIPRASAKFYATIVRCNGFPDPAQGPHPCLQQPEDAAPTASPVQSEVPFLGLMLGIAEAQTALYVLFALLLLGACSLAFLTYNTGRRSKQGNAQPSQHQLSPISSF
IC50 [1],IC50 [2],IC50 [3],IC50 [4],SMILES
> 200 µM,66.5 µM,199 µM,,Cc1ccc(S(=O)(=O)Nc2ccc3c(c2)C(=O)N(Cc2ccc(C#N)cc2)C3=O)cc1
> 200 µM,> 200 µM,> 200 µM,184 µM,O=C1c2ccccc2C(=O)N1CCNc1ccccc1
> 200 µM,88.4 µM,> 200 µM,,Cc1ccc(S(=O)(=O)Nc2ccc3c(c2)C(=O)N(CCCBr)C3=O)cc1
> 200 µM,68.9 µM,> 200 µM,111 µM,O=C1c2ccc([N+](=O)[O-])cc2C(=O)N1CCNc1ccccc1
> 200 µM,28.7 µM,111 µM,55.6 µM,Cc1ccc(S(=O)(=O)Nc2ccc3c(c2)C(=O)N(CCOc2cccc(O)c2)C3=O)cc1
> 200 µM,138 µM,> 200 µM,144 µM,Nc1ccc2c(c1)C(=O)N(CCNc1ccccc1)C2=O
> 200 µM,25.5 µM,100 µM,47.7 µM,Cc1ccc(S(=O)(=O)Nc2ccc3c(c2)C(=O)N(CCOc2ccc(O)cc2)C3=O)cc1
> 200 µM,28.7 µM,101 µM,122 µM,Cc1ccc(S(=O)(=O)Nc2ccc3c(c2)C(=O)N(Cc2ccc(Cl)c(Cl)c2)C3=O)cc1
> 200 µM,44.5 µM,66.6 µM,28.8 µM,Cc1ccc(S(=O)(=O)Nc2ccc3c(c2)C(=O)N(CCNc2ccc(O)c(O)c2)C3=O)cc1
> 200 µM,58.5 µM,177 µM,99.6 µM,Cc1ccc(S(=O)(=O)Nc2ccc3c(c2)C(=O)N(CCNc2ccccc2)C3=O)cc1
> 200 µM,> 200 µM,> 200 µM,> 200 µM,Cc1ccc(S(=O)(=O)Nc2ccc3c(c2)C(=O)N(C)C3=O)cc1
> 200 µM,60.3 µM,84.1 µM,,Cc1ccc(S(=O)(=O)Nc2ccc3c(c2)C(=O)N(Cc2ccc(C(N)=O)cc2)C3=O)cc1
> 200 µM,42.7 µM,172 µM,,Cc1ccc(S(=O)(=O)Nc2ccc3c(c2)C(=O)N(Cc2ccc(F)cc2)C3=O)cc1
> 200 µM,94.2 µM,> 200 µM,> 200 µM,Cc1ccc(S(=O)(=O)Nc2ccc3c(c2)C(=O)N(CCBr)C3=O)cc1
8.65 µM,235 µM,167 µM,,C[C@H]1O[C@H](O[C@H]2[C@H](O)[C@@H](O)[C@@H](O[C@H]3[C@H](O)[C@@H](O)C(O)O[C@@H]3CO)O[C@@H]2CO)[C@H](O)[C@@H](O)[C@@H]1N[C@H]1C=C(CO)[C@@H](O)[C@H](O)[C@H]1O (stereo not given in full) [ACARBOSE]
> 200 µM,32.6 µM,155 µM,188 µM,Cc1ccc(S(=O)(=O)Nc2ccc3c(c2)C(=O)N(Cc2ccc(Cl)cc2)C3=O)cc1
> 200 µM,40.8 µM,180 µM,195 µM,Cc1ccc(S(=O)(=O)Nc2ccc3c(c2)C(=O)N(Cc2ccccc2F)C3=O)cc1
> 200 µM,69.7 µM,> 200 µM,> 200 µM,Cc1ccc(S(=O)(=O)Nc2ccc3c(c2)C(=O)N(CCCCBr)C3=O)cc1
> 200 µM,72.6 µM,164 µM,,Cc1ccc(S(=O)(=O)Nc2ccc3c(c2)C(=O)N(Cc2ccc(O)c(O)c2)C3=O)cc1
> 200 µM,54.2 µM,> 200 µM,> 200 µM,Cc1ccc(S(=O)(=O)Nc2ccc3c(c2)C(=O)N(Cc2ccccc2)C3=O)cc1
> 200 µM,52.1 µM,> 200 µM,,Cc1ccc(S(=O)(=O)Nc2ccc3c(c2)C(=O)N(N2CCOCC2)C3=O)cc1
> 200 µM,47.3 µM,170 µM,,Cc1ccc(S(=O)(=O)Nc2ccc3c(c2)C(=O)N(CCOc2ccccc2)C3=O)cc1
